Calls of active or inactive are those of the source. No cut-off for these calls is given here.
Legend:
Plasmodium yoelii [1] = assay: Antimalarial activity against Plasmodium yoelii YM infected in BALB/c mouse assessed as parasite growth inhibition at 10 mg/kg, sc administered QD for 4 days starting at 96 hrs post infection by Giemsa-staining based microscopic analysis; type: functional; conditions: read-out: GI
Procedure, shortened: (§1)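 P. yoelii-infected mice, n=3 per group. Subcutaneous injection once daily for 4 days starting at 96 h post infection. Parasitemia followed on blood-smear microscopy, with inhibition measured at 24 h post treatment. Cure time taken as the minimum period to cure all mice; survival recorded at 40 days. DMSO controls included.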

Plasmodium yoelii [2] = assay: Antimalarial activity against Plasmodium yoelii YM infected in BALB/c mouse assessed as parasite cure level at 10 to 90 mg/kg, ip administered on days 1 post infection by Giemsa-stained microscopic analysis; type: functional, organism-based
Procedure, shortened: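 Mice (groups of three) inoculated with 1×10^6 P. yoelii parasites. Single intraperitoneal dose of 10, 30 or 90 mg/kg given 24 h after inoculation. DMSO-only untreated group included. Outcome followed by blood-smear microscopy for cure, with survival scored at 40 days post infection.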

Plasmodium yoelii [3] = assay: Antimalarial activity against Plasmodium yoelii YM infected in BALB/c mouse assessed as mouse survival at 30 mg/kg, sc administered BID for 4 days starting at 96 hrs post infection, 8 hrs apart by Giemsa-staining based microscopic analysis; type: functional
Procedure, shortened: (§2)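 Mice inoculated with 1×106 P. yoelii parasites. Subcutaneous dosing for 4 days starting 96 h post infection, given once daily or twice daily 8 h apart. Parasitemia followed on Giemsa-stained blood smears. Survival recorded at 40 days post infection; groups of n=3. DMSO-only mice served as untreated controls.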

Plasmodium yoelii [4] = assay: Antimalarial activity against Plasmodium yoelii YM infected in BALB/c mouse assessed as mouse survival at 10 mg/kg, sc administered BID for 4 days starting at 96 hrs post infection, 8 hrs apart by Giemsa-staining based microscopic analysis; type: functional; procedure, shortened: as §2
Plasmodium yoelii [5] = assay: Antimalarial activity against Plasmodium yoelii YM infected in BALB/c mouse assessed as time duration for parasite cure at 5 mg/kg, sc administered QD for 4 days starting at 2 hrs post infection by Giemsa-staining based microscopic analysis; type: functional
Procedure, shortened: (§3)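 P. yoelii-infected mice, n=3 per group. Subcutaneous injection once daily for 4 days starting at 2 h post infection. Growth inhibition determined at 24 h post treatment by blood-smear microscopy. Cure time taken as the minimum period to cure all mice in the group.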

Plasmodium yoelii [6] = assay: Antimalarial activity against Plasmodium yoelii YM infected in BALB/c mouse assessed as mouse survival at 10 mg/kg, sc administered QD for 4 days starting at 96 hrs post infection by Giemsa-staining based microscopic analysis; type: functional; procedure, shortened: as §2
Plasmodium yoelii [7] = assay: Antimalarial activity against Plasmodium yoelii YM infected in BALB/c mouse assessed as time duration for parasite cure at 10 mg/kg, sc administered QD for 4 days starting at 96 hrs post infection by Giemsa-staining based microscopic analysis; type: functional; procedure, shortened: as §1
Plasmodium yoelii [8] = assay: Antimalarial activity against Plasmodium yoelii YM infected in BALB/c mouse assessed as time duration for parasite cure at 30 mg/kg, sc administered BID for 4 days starting at 96 hrs post infection, 8 hrs apart by Giemsa-staining based microscopic analysis; type: functional
Procedure, shortened: (§4)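 P. yoelii-infected mice, n=3 per group. Subcutaneous injection twice daily, 8 h apart, for 4 days starting at 96 h post infection. Growth inhibition read from blood smears at 24 h post treatment. Cure time taken as the minimum period to cure all mice in the group. DMSO controls included.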

Plasmodium yoelii [9] = assay: Antimalarial activity against Plasmodium yoelii YM infected in BALB/c mouse assessed as time duration for parasite cure at 10 mg/kg, sc administered BID for 4 days starting at 96 hrs post infection, 8 hrs apart by Giemsa-staining based microscopic analysis; type: functional; procedure, shortened: as §4
Plasmodium yoelii [10] = assay: Antimalarial activity against Plasmodium yoelii YM infected in BALB/c mouse assessed as time duration for parasite cure at 90 mg/kg, sc administered BID for 4 days starting at 96 hrs post infection, 8 hrs apart by Giemsa-staining based microscopic analysis; type: functional; procedure, shortened: as §4
Plasmodium yoelii [11] = assay: Antimalarial activity against Plasmodium yoelii YM infected in BALB/c mouse assessed as parasite growth inhibition at 5 mg/kg, sc administered QD for 4 days starting at 2 hrs post infection by Giemsa-staining based microscopic analysis; type: functional; conditions: read-out: GI; procedure, shortened: as §3
Plasmodium yoelii [12] = assay: Antimalarial activity against Plasmodium yoelii YM infected in BALB/c mouse assessed as parasite growth inhibition at 30 mg/kg, sc administered BID for 4 days starting at 96 hrs post infection, 8 hrs apart by Giemsa-staining based microscopic analysis; type: functional; conditions: read-out: GI; procedure, shortened: as §4
Plasmodium yoelii [13] = assay: Antimalarial activity against Plasmodium yoelii YM infected in BALB/c mouse assessed as mouse survival at 5 mg/kg, sc administered QD for 4 days starting at 2 hrs post infection by Giemsa-staining based microscopic analysis; type: functional
Procedure, shortened: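 Mice inoculated with 1×106 P. yoelii parasites, then dosed subcutaneously once daily for 4 days starting 2 h post infection. Parasitemia followed by microscopy of blood smears. Survival scored at 40 days post infection in groups of n=3 mice. DMSO-only controls.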

Plasmodium yoelii [14] = assay: Antimalarial activity against Plasmodium yoelii YM infected in BALB/c mouse assessed as parasite growth inhibition at 90 mg/kg, sc administered BID for 4 days starting at 96 hrs post infection, 8 hrs apart by Giemsa-staining based microscopic analysis; type: functional; conditions: read-out: GI; procedure, shortened: as §4
Plasmodium yoelii [15] = assay: Antimalarial activity against Plasmodium yoelii YM infected in BALB/c mouse assessed as mouse survival at 90 mg/kg, sc administered BID for 4 days starting at 96 hrs post infection, 8 hrs apart by Giemsa-staining based microscopic analysis; type: functional; procedure, shortened: as §2
Plasmodium yoelii [16] = assay: Antimalarial activity against Plasmodium yoelii YM infected in BALB/c mouse assessed as parasite growth inhibition at 10 mg/kg, sc administered BID for 4 days starting at 96 hrs post infection, 8 hrs apart by Giemsa-staining based microscopic analysis; type: functional; conditions: read-out: GI; procedure, shortened: as §4
Plasmodium falciparum = assay: Antimalarial activity against […] asexual blood stage Plasmodium falciparum 3D7 after 72 hrs by SYBR green-based fluorometric analysis; type: functional; conditions: 3D7, 72 h
Procedure, shortened: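 Mid-ring-stage cultures (~6-10 h post-invasion) at 1% parasitemia and 2% hematocrit, in triplicate. Twofold serial dilutions from a top concentration of 100 nM. Incubated 72 h at 37 °C under 5% CO2/5% O2/90% N2. Lysis buffer containing 5×SYBR Green I added, 20 min in the dark, fluorescence read at ex 485/em 538 nm. EC50 derived.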

SMILES	inhibition in vivo at 10 mg/kg (Plasmodium yoelii [1])	Activity (Plasmodium yoelii [2])	survival at 30 mg/kg (Plasmodium yoelii [3])	survival at 10 mg/kg (Plasmodium yoelii [4])	Time (Plasmodium yoelii [5])	survival at 10 mg/kg (Plasmodium yoelii [6])	Time (Plasmodium yoelii [7])	Time (Plasmodium yoelii [8])	Time (Plasmodium yoelii [9])	Time (Plasmodium yoelii [10])	inhibition in vivo at 5 mg/kg (Plasmodium yoelii [11])	inhibition in vivo at 30 mg/kg (Plasmodium yoelii [12])	survival at 5 mg/kg (Plasmodium yoelii [13])	inhibition in vivo at 90 mg/kg (Plasmodium yoelii [14])	survival at 90 mg/kg (Plasmodium yoelii [15])	inhibition in vivo at 10 mg/kg (Plasmodium yoelii [16])	EC50 (Plasmodium falciparum)
CCc1nc(N)nc(N)c1-c1ccc(Cl)cc1 [PYRIMETHAMINE]	98.4%	Active	100%	100%	30 days	100%	17 days	4 days	4 days	4 days	100%	100%	100%	100%	100%	100%	
C[C@H]1[C@@H](O)O[C@@H]2O[C@@]3(C)CC[C@H]4[C@H](C)CC[C@@H]1[C@@]24OO3 [ARTENIMOL]		Active	100%	100%				4 days	15 days	4 days		100%		100%	100%	100%	4.32 nM

Source: ChEMBL document CHEMBL4007417, “Target Elucidation by Cocrystal Structures of NADH-Ubiquinone Oxidoreductase of Plasmodium falciparum (PfNDH2) with Small Molecule To Eliminate Drug-Resistant Malaria” (J Med Chem, 2017)
